Columns and labels:
[1] = system: highly purified human NKs; experiment: IL-1β secretion assay; format: cell-based; details: for Interleukin 1 beta secreted: NK
How it was run: (§1)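 NK cells, MD-PBMCs, PBMCs or granulocytes (1.5 million/mL) or PBMC+granulocytes (0.75 million/mL each), per donor, exposed 24 h, 48 h or 6 days to 0.05–5 μM test compound diluted from DMSO stock, with DMSO controls. Supernatants kept at −70 °C. IL-1β by sandwich ELISA: HRP detection antibody, acid-stopped substrate, A450 against standards. Detection limit 3 pg/mL; triplicates; ANOVA then t test versus control, p<0.05.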

[2] = system: monocyte-depleted PBMCs; experiment: IL-1β secretion assay; format: cell-based, human; details: MD-PBMCs
How it was run: as §1

## CCC[CH2][Sn][CH2]CCC [DBT, Dibutyltin]
[1]; NK cells, 24 h, across donors
  average of the maximum fold increase in IL-β secretion: 3.5 fold
[1]; NK cells, donor KB169, 0.05 μM (50 nM) DBT
  fold increase in IL-1β secretion: 7.9 fold
[1]; NK cells, donor KB169, 0.1 μM (100 nM) DBT
  fold increase in IL-1β secretion: 6.0 fold
[1]; donor KB130, 24 h, 0.05 μM DBT
  Interleukin 1 beta secreted: 386 ± 41 pg/mL
[1]; donor KB130, 24 h, 0.1 μM DBT
  Interleukin 1 beta secreted: 116 ± 27 pg/mL
[1]; donor KB130, 24 h, 0.25 μM DBT
  Interleukin 1 beta secreted: 17 ± 20 pg/mL
[1]; donor KB130, 48 h, 0.05 μM DBT
  Interleukin 1 beta secreted: 1372 ± 481 pg/mL
[1]; donor KB130, 48 h, 0.1 μM DBT
  Interleukin 1 beta secreted: 298 ± 65 pg/mL
[1]; donor KB130, 48 h, 0.25 μM DBT
  Interleukin 1 beta secreted: 139 ± 46 pg/mL
[1]; donor KB130, 6 day, 0.05 μM DBT
  Interleukin 1 beta secreted: 782 ± 35 pg/mL
[1]; donor KB130, 6 day, 0.1 μM DBT
  Interleukin 1 beta secreted: 550 ± 21 pg/mL
[1]; donor KB130, 6 day, 0.25 μM DBT
  Interleukin 1 beta secreted: 142 ± 27 pg/mL
[1]; donor KB130, 6 day, 0.5 μM DBT
  Interleukin 1 beta secreted: 46 ± 53 pg/mL
[1]; donor KB155, 24 h, 0.05 μM DBT
  Interleukin 1 beta secreted: 2965 ± 1004 pg/mL
[1]; donor KB155, 24 h, 0.1 μM DBT
  Interleukin 1 beta secreted: 2771 ± 70 pg/mL
[1]; donor KB155, 24 h, 0.25 μM DBT
  Interleukin 1 beta secreted: 779 ± 25 pg/mL
[1]; donor KB155, 24 h, 0.5 μM DBT
  Interleukin 1 beta secreted: 28 ± 23 pg/mL
[1]; donor KB155, 48 h, 0.05 μM DBT
  Interleukin 1 beta secreted: 5235 ± 531 pg/mL
[1]; donor KB155, 48 h, 0.1 μM DBT
  Interleukin 1 beta secreted: 4588 ± 130 pg/mL
[1]; donor KB155, 48 h, 0.25 μM DBT
  Interleukin 1 beta secreted: 1598 ± 450 pg/mL
[1]; donor KB155, 48 h, 0.5 μM DBT
  Interleukin 1 beta secreted: 130 ± 39 pg/mL
[1]; donor KB155, 6 day, 0.05 μM DBT
  Interleukin 1 beta secreted: 1625 ± 164 pg/mL
[1]; donor KB155, 6 day, 0.1 μM DBT
  Interleukin 1 beta secreted: 1572 ± 245 pg/mL
[1]; donor KB155, 6 day, 0.25 μM DBT
  Interleukin 1 beta secreted: 960 ± 152 pg/mL
[1]; donor KB155, 6 day, 0.5 μM DBT
  Interleukin 1 beta secreted: 138 ± 43 pg/mL
[1]; donor KB169, 24 h, 0.05 μM DBT
  Interleukin 1 beta secreted: 1551 ± 25 pg/mL
[1]; donor KB169, 24 h, 0.1 μM DBT
  Interleukin 1 beta secreted: 1173 ± 69 pg/mL
[1]; donor KB169, 24 h, 0.25 μM DBT
  Interleukin 1 beta secreted: 796 ± 137 pg/mL
[1]; donor KB169, 24 h, 0.5 μM DBT
  Interleukin 1 beta secreted: 114 ± 21 pg/mL
[1]; donor KB169, 48 h, 0.05 μM DBT
  Interleukin 1 beta secreted: 341 ± 10 pg/mL
[1]; donor KB169, 48 h, 0.1 μM DBT
  Interleukin 1 beta secreted: 367 ± 53 pg/mL
[1]; donor KB169, 48 h, 0.25 μM DBT
  Interleukin 1 beta secreted: 262 ± 14 pg/mL
[1]; donor KB169, 6 day, 0.05 μM DBT
  Interleukin 1 beta secreted: 453 ± 91 pg/mL
[1]; donor KB169, 6 day, 0.1 μM DBT
  Interleukin 1 beta secreted: 602 ± 257 pg/mL
[1]; donor KB169, 6 day, 0.25 μM DBT
  Interleukin 1 beta secreted: 511 ± 227 pg/mL
[1]; donor KB169, 6 day, 0.5 μM DBT
  Interleukin 1 beta secreted: 157 ± 61 pg/mL
[2]; 24 h, across donors
  average of the maximum fold increase in IL-β secretion: 2.0 fold
[2]; donor F142, 24 h, 0.05 μM DBT
  Interleukin 1 beta secreted: 11284 ± 763 pg/mL
  fold increase in IL-1β secretion: 1.5 fold
[2]; donor F142, 24 h, 50 nM DBT
  fold increase in IL-1β secretion: 1.5 fold
[2]; donor F142, 24 h, 0.1 μM DBT
  Interleukin 1 beta secreted: 12495 ± 3130 pg/mL
[2]; donor F142, 24 h, 100 nM DBT
  fold increase in IL-1β secretion: 1.6 fold
[2]; donor F142, 24 h, 0.25 μM DBT
  Interleukin 1 beta secreted: 4456 ± 561 pg/mL
[2]; donor F142, 24 h, 0.5 μM DBT
  Interleukin 1 beta secreted: 2637 ± 1438 pg/mL
[2]; donor F142, 24 h, 1 μM DBT
  Interleukin 1 beta secreted: 77 ± 24 pg/mL
[2]; donor F142, 48 h, 0.05 μM DBT
  Interleukin 1 beta secreted: 14932 ± 420 pg/mL
[2]; donor F142, 48 h, 0.1 μM DBT
  Interleukin 1 beta secreted: 15275 ± 650 pg/mL
[2]; donor F142, 48 h, 0.25 μM DBT
  Interleukin 1 beta secreted: 6455 ± 123 pg/mL
[2]; donor F142, 48 h, 0.5 μM DBT
  Interleukin 1 beta secreted: 2604 ± 133 pg/mL
[2]; donor F142, 48 h, 1 μM DBT
  Interleukin 1 beta secreted: 851 ± 54 pg/mL
[2]; donor F142, 48 h, 2.5 μM DBT
  Interleukin 1 beta secreted: 6 ± 27 pg/mL
[2]; donor F142, 6 day, 0.05 μM DBT
  Interleukin 1 beta secreted: 2303 ± 313 pg/mL
[2]; donor F142, 6 day, 0.1 μM DBT
  Interleukin 1 beta secreted: 1606 ± 808 pg/mL
[2]; donor F142, 6 day, 0.25 μM DBT
  Interleukin 1 beta secreted: 560 ± 127 pg/mL
[2]; donor F142, 6 day, 0.5 μM DBT
  Interleukin 1 beta secreted: 270 ± 197 pg/mL
[2]; donor F142, 6 day, 1 μM DBT
  Interleukin 1 beta secreted: 90 ± 100 pg/mL
[2]; donor F145, 24 h, 0.05 μM DBT
  Interleukin 1 beta secreted: 3333 ± 164 pg/mL
[2]; donor F145, 24 h, 50 nM DBT
  fold increase in IL-1β secretion: 1.5 fold
[2]; donor F145, 24 h, 0.1 μM DBT
  Interleukin 1 beta secreted: 2390 ± 497 pg/mL
[2]; donor F145, 24 h, 100 nM DBT
  fold increase in IL-1β secretion: no increase
[2]; donor F145, 24 h, 0.25 μM DBT
  Interleukin 1 beta secreted: 700 ± 8 pg/mL
[2]; donor F145, 24 h, 0.5 μM DBT
  Interleukin 1 beta secreted: 47 ± 59 pg/mL

From PMC5114172 (Journal of applied toxicology : JAT, 2016)
